Published values gathered from unrelated publications.
Each line is one published result; the experiments were not run side by side.
Target: Activated CDC42 kinase 1 (TNK2, Homo sapiens, UniProt Q07912)

With `Cn1cc(-c2cccc(N3CCc4c(sc5c4CC(C)(C)C5)C3=O)c2CO)cc(Nc2ccncn2)c1=O` the inhibition was 0% (enzyme activity; inhibitor; 1 µM).
With `Nc1ncc(-c2nc(N3CCOCC3)nc(N3CCOCC3)n2)c(C(F)F)n1` the remaining binding was 85% (binding; competition with immobilised ligand; 10 µM).
`Cn1cncc1[C@](O)(COc1ccc(C#N)cc1-c1ccc(OC(F)(F)F)cc1)c1ccc(C#N)cc1` has a remaining binding of 100% (cell-free assay; competition with immobilised ligand; 1 µM).
`O=c1[nH]c2ccccc2n1C1CCN(Cc2ccc(-c3[nH]c4cc5ncnc5cc4nc3-c3ccccc3)cc2)CC1` has a remaining signal of 92.3% (cell-free assay; 0.5 µM).
`Cn1cc(-c2cc(F)cc(N3CCn4c(cc5c4CCCC5)C3=O)c2CO)cc(Nc2ccc(N3CCN(C4COC4)CC3)cn2)c1=O` gave an inhibition of 1% (enzyme activity; inhibitor; 0.1 µM).
The remaining activity of `CC(C)(C)c1cc(C=C(C#N)C#N)cc(Br)c1O` is reported as 93.1% (enzyme activity; inhibitor; 0.5 µM).
For `COc1ncccc1-c1cnn2ccc(N3CCN(C(=O)OC(C)C)CC3)nc12`, the remaining binding was 94% (binding; competition with immobilised ligand; 1 µM).
For `COc1cc(Nc2ncc(F)c(Nc3ccc4c(n3)NC(=O)C(C)(C)O4)n2)cc(OC)c1OC`, the inhibition was 99% (binding; 10 µM).
The remaining activity of `COc1cc(Cl)c(C(=O)N[C@@H](CN[C@H]2CC[C@@H](N)CC2)Cc2ccc(C#N)cc2)cc1-c1ccc(CN[C@H](C)c2ccc(C)cc2)o1` is reported as 107% (enzyme activity; inhibitor; 1 µM).
